Source: ChEMBL document CHEMBL2380243, “Design and synthesis of 2-N-substituted indazolone derivatives as non-carboxylic acid glycogen synthase activators” (Bioorg Med Chem Lett, 2013)
pEC50: −log10 of the molar value.

Tests used:
[1] = molecular target: T1, Glycogen [starch] synthase, muscle (Homo sapiens) (UniProt P13807); assay: Activation of human recombinant muscle GYS1 expressed in insect sf9 cells using glycogen and UDP-glucose as substrates assessed as concentration required to 200% activation by spectrophotometry
T1 sequence (whole entry): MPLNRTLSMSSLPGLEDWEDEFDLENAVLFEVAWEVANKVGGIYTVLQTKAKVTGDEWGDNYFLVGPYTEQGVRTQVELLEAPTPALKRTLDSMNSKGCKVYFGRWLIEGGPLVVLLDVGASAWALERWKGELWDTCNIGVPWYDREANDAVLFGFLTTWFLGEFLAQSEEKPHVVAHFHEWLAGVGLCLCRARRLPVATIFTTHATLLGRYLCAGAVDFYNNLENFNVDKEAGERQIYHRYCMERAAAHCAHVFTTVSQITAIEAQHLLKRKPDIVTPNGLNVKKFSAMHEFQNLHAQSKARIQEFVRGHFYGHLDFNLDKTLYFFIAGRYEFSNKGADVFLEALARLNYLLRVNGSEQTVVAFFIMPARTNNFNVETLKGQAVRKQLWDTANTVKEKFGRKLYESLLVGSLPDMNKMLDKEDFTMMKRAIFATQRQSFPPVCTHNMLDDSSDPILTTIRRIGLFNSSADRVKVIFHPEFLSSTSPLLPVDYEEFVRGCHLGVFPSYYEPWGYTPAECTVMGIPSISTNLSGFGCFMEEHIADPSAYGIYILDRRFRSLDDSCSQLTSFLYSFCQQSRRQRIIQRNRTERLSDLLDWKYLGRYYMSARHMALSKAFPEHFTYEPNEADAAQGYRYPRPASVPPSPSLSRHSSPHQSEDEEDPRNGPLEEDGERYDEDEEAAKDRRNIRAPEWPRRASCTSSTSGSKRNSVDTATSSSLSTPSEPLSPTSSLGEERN
Method in brief: (§1)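 Recombinant human muscle GYS1 (partially purified from sf9 cells) is read in a pyruvate kinase/lactate dehydrogenase-coupled assay at room temperature. Compounds are diluted in 30 mM glycylglycine pH 7.3, 40 mM KCl, 20 mM MgCl2, 9.2% DMSO, ±20 mM glucose-6-phosphate. The substrate mix holds glycogen, UDP-glucose, PEP and NADH, all as solution concentrations. NADH loss is read at 340 nm every 3 min for 15 min. EC50 is half-maximal activation, SC200 is the concentration doubling activity, and dose-response runs are in triplicate.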

[2] = molecular target: T1, Glycogen [starch] synthase, muscle (Homo sapiens); assay: Activation of human recombinant muscle GYS1 expressed in insect sf9 cells using glycogen and UDP-glucose as substrates at 75 uM by spectrophotometry relative to control
Method in brief: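 Same coupled GYS1 assay (sf9-derived human muscle enzyme, PK/LDH coupling, NADH absorbance at 340 nm read every 3 min over 15 min, room temperature). Activation is expressed as fold increase over control at the highest concentration tested.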

[3] = molecular target: T2, Glycogen [starch] synthase, muscle (Homo sapiens, UniProt P13807); assay: Activation of human recombinant muscle GYS1 expressed in insect sf9 cells using glycogen and UDP-glucose as substrates by spectrophotometry; method in brief: as §1
T2 sequence (P13807 whole entry): T1 sequence (whole entry)

[4] = Cmax in C57 mouse at 10 mg/kg, po; format: ADME, organism-based; design: dose 10 mg/kg, route oral; conditions: in vivo
Method in brief: (§2)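 C57 mice get a single oral dose of 10 mg/kg as an aqueous suspension in 0.1 M phosphate buffer, pH 7.4, containing 10% PEG 400 by volume. Plasma exposure is measured and reported as Cmax and AUC.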

[5] = AUC in C57 mouse at 10 mg/kg, po; format: ADME, organism-based; design: dose 10 mg/kg, route oral; conditions: plasma; method in brief: as §2
Mus musculus = assay: Drug metabolism in po dosed C57 mouse assessed as conversion to ortho-aminobenzoic acid in plasma; format: ADME, organism-based; conditions: in vivo

| SMILES | Activity [1] [µM] | fold change (FC) [2] | pEC50 [3] | Cmax [4] [µg/mL] | AUC [5] [µg·h/mL] | Drug metabolism (Mus musculus) |
| --- | --- | --- | --- | --- | --- | --- |
| Cc1cc(F)c(F)cc1-c1ccc(OCc2cccc3c(=O)n(-c4ccc(F)cc4)[nH]c23)cc1 | 1.86 | 2.5 | 5.83 |  |  |  |
| O=C(O)[C@@H]1CCCN1C(=O)c1ccc(COc2ccc(-c3ccccc3)cc2)o1 |  | 5.8 | 4.82 |  |  |  |
| COc1cc(F)c(F)cc1-c1ccc(OCc2cccc3c(=O)n(-c4ccc(F)cc4)[nH]c23)cc1 | 2.01 | 2.8 | 5.86 |  |  |  |
| COc1cc(F)c(F)cc1-c1ccc(OCc2cccc(C(=O)N(C)CC(O)CO)c2)cc1 (stereo unspecified) |  | 6.6 | 4.99 |  |  |  |
| COc1cc(F)c(F)cc1-c1ccc(OCc2cccc3c(=O)n(CC(=O)O)[nH]c23)cc1 | 0.06 | 3.2 | 6.70 |  |  |  |
| O=C(O)Cn1[nH]c2c(COc3ccc(-c4cc(F)c(F)cc4F)cc3)cccc2c1=O | 0.69 | 3.6 | 5.92 |  |  |  |
| O=c1c2cccc(COc3ccc(-c4cc(F)c(F)cc4F)cc3)c2[nH]n1C[C@H](O)CO | 0.41 | 3 | 6.24 |  |  |  |
| O=c1c2cccc(COc3ccc(-c4cc(F)c(F)cc4F)cc3)c2[nH]n1C[C@@H](O)CO | 0.32 | 3.3 | 6.17 |  |  |  |
| Cc1cc(F)c(F)cc1-c1ccc(OCc2cccc3c(=O)n(C[C@@H](O)CO)[nH]c23)cc1 | 0.1 | 3 | 6.64 |  |  |  |
| COc1cc(F)c(F)cc1-c1ccc(OCc2cccc3c(=O)n(C[C@H](O)CO)[nH]c23)cc1 | 0.07 | 3.3 | 6.60 |  |  |  |
| Cc1cc(F)c(F)cc1-c1ccc(OCc2cccc3c(=O)n(C[C@H](O)CO)[nH]c23)cc1 | 0.11 | 3.3 | 6.47 |  |  |  |
| O=c1c2cccc(COc3ccc(-c4cc(F)c(F)cc4Cl)cc3)c2[nH]n1C[C@@H](O)CO | 0.25 | 3.6 | 6.59 |  |  |  |
| Cn1[nH]c2c(COc3ccc(-c4cc(F)c(F)cc4F)cc3)cccc2c1=O | 0.49 | 6.8 | 5.75 | 0.254 | 0.746 |  |
| COc1cc(F)c(F)cc1-c1ccc(OCc2cccc(C(=O)N3CCC[C@H]3C(=O)O)c2)cc1 |  | 5.4 | 6.85 |  |  |  |
| O=c1c2cccc(COc3ccc(-c4cc(F)c(F)cc4Cl)cc3)c2[nH]n1C[C@H](O)CO | 0.16 | 3.5 | 6.52 |  |  |  |
| COc1cc(F)c(F)cc1-c1ccc(OCc2cccc(C(=O)N(C)CC(=O)O)c2)cc1 |  | 6.8 | 7.00 |  |  |  |
| O=c1c2cccc(COc3ccc(-c4cc(F)c(F)cc4F)cc3)c2[nH]n1CCO | 0.22 | 5.5 | 6.11 | 1.35 | 3.59 |  |
| COc1cc(F)c(F)cc1-c1ccc(OCc2cccc(C(=O)N(C)CCO)c2)cc1 |  | 7.3 | 5.39 |  |  |  |
| Cc1cc(F)c(F)cc1-c1ccc(OCc2cccc3c(=O)n(CC(=O)O)[nH]c23)cc1 | 0.33 | 3.7 | 6.38 |  |  |  |
| O=c1c2cccc(COc3ccc(-c4cc(F)c(F)cc4F)cc3)c2[nH]n1-c1cccnc1 | 2.75 | 5.8 | 5.40 |  |  |  |
| O=c1o[nH]c2c(COc3ccc(-c4cc(F)c(F)cc4F)cc3)cccc12 | 0.41 | 4 | 6.00 |  |  | Active |
| COc1cc(F)c(F)cc1-c1ccc(OCc2cccc3c(=O)n(C[C@@H](O)CO)[nH]c23)cc1 | 0.06 | 3.1 | 6.57 |  |  |  |
| COCCn1[nH]c2c(COc3ccc(-c4cc(F)c(F)cc4F)cc3)cccc2c1=O | 0.52 | 3 | 6.10 |  |  |  |
| COCCn1[nH]c2c(COc3ccc(-c4cc(F)c(F)cc4OC)cc3)cccc2c1=O | 0.11 | 4.4 | 6.43 |  |  |  |
| COc1cc(F)c(F)cc1-c1ccc(OCc2cccc3c(=O)n(C)[nH]c23)cc1 | 0.07 | 5.4 | 6.49 |  |  |  |
| O=c1c2cccc(COc3ccc(-c4cc(F)c(F)cc4Cl)cc3)c2[nH]n1-c1cccnc1 | 1.14 | 6.1 | 5.73 |  |  |  |
| Cc1cc(F)c(F)cc1-c1ccc(OCc2cccc3c(=O)n(C)[nH]c23)cc1 | 0.13 | 3 | 6.62 |  |  |  |
